The values below come from ChEMBL document CHEMBL1133704, “Synthesis, biodistribution, and primate imaging of fluorine-18 labeled 2beta-carbo-1'-fluoro-2-propoxy-3beta-(4-chlorophenyl)tr opanes. Ligands for the imaging of dopamine transporters by positron emission tomography” (J Med Chem, 2000).

For one series, the system named is kidney. Description: Ratio of inhibition of 5-HT to inhibition of dopamine (5-HT/DA) in murine kidney cells transfected with human serotonin transporter. The format is cell-based.
For series [1], the target named is Norepinephrine transporter (Rattus norvegicus, UniProt Q9WTR4). The series is described as follows: Inhibition constant in rat Norepinephrine transporter. In outline:
(§1)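 Run by an outside screening program on membranes from rat striatum or cortex. Radioligand (2-12 nM) was incubated with 7-11 competitor concentrations. Radioligands: [N-methyl-³H]WIN 35,428 for DAT, [³H]citalopram for 5-HT transporter, [³H]desmethylimipramine for NE transporter. Ki values reported.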

Series [2] is described as follows: Ratio of Distribution of Radioactivity (percent injected dose per gram of tissue) in striatum to cortex of brain after 120 min of iv administration; value ranges from 2.61-3.24. The class given is ADME, organism-based. Conditions: in vivo, 2 h.
A short description of series [3]: Ratio of Distribution of Radioactivity (percent injected dose per gram of tissue) in striatum to cortex of brain after 60 min of iv administration; value ranges from 2.59-4.06. The format is ADME, organism-based. The settings on record: in vivo, 1 h.
For series [4], the system named is Rattus norvegicus. Description: Distribution of Radioactivity (percent injected dose per gram of tissue) in rest rat of brain after 30 min of iv administration; value ranges from 0.85-1.21. The class given is ADME, organism-based. The settings on record: in vivo, 0.5 h. In outline: (§2)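 Male Sprague-Dawley rats (225-300 g) under ketamine received a tail-vein dose of 50 µCi of [18F]-labeled tropane in 0.2 mL 13% EtOH/0.9% NaCl. At 5, 30, 60 or 120 min, cortex, striatum and cerebellum were dissected into tared tubes, weighed and γ-counted. "Rest of brain" was also counted. %dose/g was calculated against the diluted injected dose. Values are mean and range for three or four rats.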

The nature of series [5]: Ratio of Distribution of Radioactivity (percent injected dose per gram of tissue) in striatum to cerebellum of brain after 30 min of iv administration; value ranges from 3.83-4.94. The class given is ADME, organism-based. The settings on record: in vivo, 0.5 h.
The subject of series [6] is Rattus norvegicus. Description: Distribution of Radioactivity (percent injected dose per gram of tissue) in Rat brain cerebellum after 5 min of iv administration; value ranges from 1.26-1.62. The settings on record: in vivo. The class given is ADME, organism-based. An outline of the steps: as §2
Series [7] can be described thus: Ratio of Distribution of Radioactivity (percent injected dose per gram of tissue) in striatum to cerebellum of brain after 60 min of iv administration; value ranges from 4.43-6.93. The class given is ADME, organism-based. The settings on record: in vivo, 1 h.
A short description of series [8]: Ratio of Distribution of Radioactivity (percent injected dose per gram of tissue) in striatum to cortex of brain after 30 min of iv administration; value ranges from 1.67-2.85. The format is ADME, organism-based. The settings on record: in vivo, 0.5 h.
Series [9] has as its system Rattus norvegicus. The series is described as follows: Distribution of Radioactivity (percent injected dose per gram of tissue) in rest rat of brain after 5 min of iv administration; value ranges from 1.19-1.53. The settings on record: in vivo. The class given is ADME, organism-based. An outline of the steps:
as §2

The nature of series [10]: Ratio of Distribution of Radioactivity (percent injected dose per gram of tissue) in striatum to cerebellum of brain after 5 min of iv administration; value ranges from 2.49-3.81. The format is ADME, organism-based. Conditions: in vivo.
The test system of series [11] is Rattus norvegicus. Description: Distribution of Radioactivity (percent injected dose per gram of tissue) in Rat brain cortex after 60 min of iv administration; value ranges from 0.51-1.09. The class given is ADME, organism-based. The settings on record: in vivo, 1 h. An outline of the steps: as §2
In series [12] the test system is Rattus norvegicus. The series is described as follows: Distribution of Radioactivity (percent injected dose per gram of tissue) in Rat brain cerebellum after 120 min of iv administration; value ranges from 0.19-0.25. The class given is ADME, organism-based. Conditions: in vivo, 2 h. In outline: as §2
The test system of series [13] is Rattus norvegicus. The series is described as follows: Distribution of Radioactivity (percent injected dose per gram of tissue) in Rat brain cerebellum after 60 min of iv administration; value ranges from 0.32-0.48. The format is ADME, organism-based. The settings on record: in vivo, 1 h. In outline:
as §2

For series [14], the target named is Sodium-dependent serotonin transporter (Homo sapiens, UniProt P31645). The series is described as follows: Inhibition constant against [3H]citalopram in murine kidney cells transfected with human serotonin transporter. The format is cell-based. An outline of the steps: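 Membranes from a kidney cell line stably expressing human SERT. Buffer: 50 mM Tris, 120 mM NaCl, 5 mM KCl, pH 7.9. Radioligand: [³H]citalopram at 0.5 nM final. Incubated 1 h at 22 °C with competitor at nine concentrations (10^-13 to 10^-6 M, triplicate). Filtration, then scintillation counting. Ki taken from competition curves.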
Sodium-dependent serotonin transporter (Homo sapiens, UniProt P31645), sequence (P31645 whole entry): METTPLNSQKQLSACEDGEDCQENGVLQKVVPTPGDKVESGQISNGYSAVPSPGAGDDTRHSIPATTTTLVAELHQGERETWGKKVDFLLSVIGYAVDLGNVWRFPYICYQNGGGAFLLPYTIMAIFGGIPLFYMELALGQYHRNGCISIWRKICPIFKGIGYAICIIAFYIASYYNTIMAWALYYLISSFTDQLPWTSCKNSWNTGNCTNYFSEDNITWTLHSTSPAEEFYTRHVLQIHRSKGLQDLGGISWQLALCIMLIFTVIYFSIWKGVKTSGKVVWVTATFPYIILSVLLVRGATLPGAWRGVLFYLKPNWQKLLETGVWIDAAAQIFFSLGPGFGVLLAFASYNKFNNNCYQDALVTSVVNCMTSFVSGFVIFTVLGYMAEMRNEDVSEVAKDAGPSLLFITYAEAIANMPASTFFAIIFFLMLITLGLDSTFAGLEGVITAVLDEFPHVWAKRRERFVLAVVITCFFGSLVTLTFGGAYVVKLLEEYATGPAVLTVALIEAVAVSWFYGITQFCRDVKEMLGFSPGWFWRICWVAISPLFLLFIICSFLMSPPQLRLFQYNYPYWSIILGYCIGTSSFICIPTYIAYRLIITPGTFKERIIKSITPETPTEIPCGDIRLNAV

The test system of series [15] is Rattus norvegicus. The series is described as follows: Distribution of Radioactivity (percent injected dose per gram of tissue) in Rat brain cerebellum after 30 min of iv administration; value ranges from 0.75-1.23. The format is ADME, organism-based. Conditions: in vivo, 0.5 h. An outline of the steps:
as §2

For series [16], the system named is Rattus norvegicus. The series is described as follows: Distribution of Radioactivity (percent injected dose per gram of tissue) in Rat striatum after 120 min of iv administration; value ranges from 1.07-1.22. The settings on record: in vivo, 2 h. The class given is ADME, organism-based. An outline of the steps:
as §2

For series [17], the system named is Rattus norvegicus. The series is described as follows: Distribution of Radioactivity (percent injected dose per gram of tissue) in Rat brain cortex after 120 min of iv administration; value ranges from 0.22-0.33. The class given is ADME, organism-based. Conditions: in vivo, 2 h. In outline:
as §2

Series [18] deals with Rattus norvegicus. The series is described as follows: Distribution of Radioactivity (percent injected dose per gram of tissue) in rest rat of brain after 120 min of iv administration; value ranges from 0.22-0.33. The class given is ADME, organism-based. The settings on record: in vivo, 2 h. An outline of the steps:
as §2

Series [19] addresses Sodium-dependent dopamine transporter (Rattus norvegicus, UniProt P23977). The series is described as follows: Inhibition constant in rat dopamine transporter. In outline:
as §1

The subject of series [20] is Rattus norvegicus. The series is described as follows: Distribution of Radioactivity (percent injected dose per gram of tissue)in Rat striatum after 30 min of iv administration; value ranges from 3.57-6.08. The class given is ADME, organism-based. Conditions: in vivo, 0.5 h. An outline of the steps:
as §2

Series [21] concerns the target Sodium-dependent serotonin transporter (Rattus norvegicus, UniProt P31652). The series is described as follows: Inhibition constant in rat serotonin transporter. In outline: as §1
The test system of series [22] is Rattus norvegicus. The series is described as follows: Distribution of Radioactivity (percent injected dose per gram of tissue) in Rat striatum 5 min of iv administration; value ranges from 3.44-4.80. The format is ADME, organism-based. Conditions: in vivo. In outline:
as §2

The subject of series [23] is Rattus norvegicus. The series is described as follows: Distribution of Radioactivity (percent injected dose per gram of tissue) in Rat striatum after 60 min of iv administration; value ranges from 2.07-2.83. The format is ADME, organism-based. Conditions: in vivo, 1 h. In outline:
as §2

Series [24] has as its system Rattus norvegicus. The series is described as follows: Distribution of Radioactivity (percent injected dose per gram of tissue) in Rat brain cortex after 30 min of iv administration; value ranges from 2.47-3.09. Conditions: in vivo, 0.5 h. The format is ADME, organism-based. An outline of the steps: as §2
In series [25] the target is Sodium-dependent dopamine transporter (Homo sapiens, UniProt Q01959). Description: Inhibition constant against [N-methyl-3H]WIN-35428 in murine kidney cells transfected with human dopamine transporter. The format is cell-based. An outline of the steps: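 Membranes from a kidney cell line stably expressing human DAT. Buffer: 0.03 M phosphate, pH 7.4, with 0.32 M sucrose. Radioligand: [³H]WIN 35,428 at 2.0 nM final. Incubated 2 h at 4 °C with competitor at nine concentrations (10^-13 to 10^-6 M, triplicate). GF/B filtration, then scintillation counting. Ki taken from competition curves.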
Sodium-dependent dopamine transporter (Homo sapiens, UniProt Q01959), sequence (Q01959 whole entry): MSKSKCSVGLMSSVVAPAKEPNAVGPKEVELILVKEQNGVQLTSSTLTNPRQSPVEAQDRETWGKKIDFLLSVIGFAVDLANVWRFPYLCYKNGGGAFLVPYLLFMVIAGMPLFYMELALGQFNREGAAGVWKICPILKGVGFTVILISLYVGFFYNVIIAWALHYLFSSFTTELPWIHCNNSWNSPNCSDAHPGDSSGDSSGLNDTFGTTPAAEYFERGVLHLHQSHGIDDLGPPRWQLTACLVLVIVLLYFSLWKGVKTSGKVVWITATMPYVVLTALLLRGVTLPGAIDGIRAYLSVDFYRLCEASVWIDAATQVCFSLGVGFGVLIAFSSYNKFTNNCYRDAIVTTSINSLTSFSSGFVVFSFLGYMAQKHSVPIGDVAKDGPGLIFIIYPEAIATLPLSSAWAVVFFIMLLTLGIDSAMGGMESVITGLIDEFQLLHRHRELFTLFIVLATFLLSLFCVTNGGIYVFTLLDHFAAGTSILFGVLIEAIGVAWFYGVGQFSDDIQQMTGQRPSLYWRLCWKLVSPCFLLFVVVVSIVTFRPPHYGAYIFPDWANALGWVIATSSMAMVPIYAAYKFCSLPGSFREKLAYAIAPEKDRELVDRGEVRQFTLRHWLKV

For series [26], the system named is Rattus norvegicus. The series is described as follows: Distribution of Radioactivity (percent injected dose per gram of tissue) in Rat brain cortex after 5 min of iv administration; value ranges from 2.47-3.09. The format is ADME, organism-based. Conditions: in vivo. An outline of the steps:
as §2

A short description of series [27]: Ratio of Distribution of Radioactivity (percent injected dose per gram of tissue) in striatum to cortex of brain after 5 min of iv administration; value ranges from 1.32-1.94. The format is ADME, organism-based. The settings on record: in vivo.
The nature of series [28]: Ratio of Distribution of Radioactivity (percent injected dose per gram of tissue) in striatum to cerebellum of brain after 120 min of iv administration; value ranges from 4.64-6.14. The format is ADME, organism-based. The settings on record: in vivo, 2 h.
A short description of series [29]: Ratio of inhibition of 5-HT to inhibition of dopamine (5-HT/DA); ND means no data.
Series [30] deals with Rattus norvegicus. The series is described as follows: Distribution of Radioactivity (percent injected dose per gram of tissue) in rest rat of brain after 60 min of iv administration; value ranges from 0.36-0.52. The class given is ADME, organism-based. Conditions: in vivo, 1 h. An outline of the steps: as §2

Usually Ki stands for the equilibrium dissociation constant of an inhibitor or competing ligand from its target. Read a high Ki as weaker binding.

Sodium-dependent dopamine transporter (Rattus norvegicus, UniProt P23977), sequence (P23977 whole entry): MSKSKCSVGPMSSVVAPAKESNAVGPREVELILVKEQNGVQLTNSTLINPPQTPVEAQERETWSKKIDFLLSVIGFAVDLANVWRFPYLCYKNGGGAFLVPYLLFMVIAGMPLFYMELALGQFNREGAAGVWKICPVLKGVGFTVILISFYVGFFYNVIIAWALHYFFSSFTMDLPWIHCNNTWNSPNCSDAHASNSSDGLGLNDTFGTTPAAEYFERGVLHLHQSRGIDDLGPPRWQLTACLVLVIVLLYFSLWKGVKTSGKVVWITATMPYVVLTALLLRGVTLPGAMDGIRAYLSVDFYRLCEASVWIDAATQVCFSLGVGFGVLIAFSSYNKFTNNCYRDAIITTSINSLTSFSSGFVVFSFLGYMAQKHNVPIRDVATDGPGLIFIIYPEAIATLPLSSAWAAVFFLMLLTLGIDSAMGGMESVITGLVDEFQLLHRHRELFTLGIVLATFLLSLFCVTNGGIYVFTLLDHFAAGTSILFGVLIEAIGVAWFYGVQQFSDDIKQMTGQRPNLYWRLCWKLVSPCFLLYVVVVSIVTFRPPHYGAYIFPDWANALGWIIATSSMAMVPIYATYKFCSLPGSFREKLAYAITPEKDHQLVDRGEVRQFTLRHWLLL
Norepinephrine transporter, sequence (Q9WTR4 whole entry): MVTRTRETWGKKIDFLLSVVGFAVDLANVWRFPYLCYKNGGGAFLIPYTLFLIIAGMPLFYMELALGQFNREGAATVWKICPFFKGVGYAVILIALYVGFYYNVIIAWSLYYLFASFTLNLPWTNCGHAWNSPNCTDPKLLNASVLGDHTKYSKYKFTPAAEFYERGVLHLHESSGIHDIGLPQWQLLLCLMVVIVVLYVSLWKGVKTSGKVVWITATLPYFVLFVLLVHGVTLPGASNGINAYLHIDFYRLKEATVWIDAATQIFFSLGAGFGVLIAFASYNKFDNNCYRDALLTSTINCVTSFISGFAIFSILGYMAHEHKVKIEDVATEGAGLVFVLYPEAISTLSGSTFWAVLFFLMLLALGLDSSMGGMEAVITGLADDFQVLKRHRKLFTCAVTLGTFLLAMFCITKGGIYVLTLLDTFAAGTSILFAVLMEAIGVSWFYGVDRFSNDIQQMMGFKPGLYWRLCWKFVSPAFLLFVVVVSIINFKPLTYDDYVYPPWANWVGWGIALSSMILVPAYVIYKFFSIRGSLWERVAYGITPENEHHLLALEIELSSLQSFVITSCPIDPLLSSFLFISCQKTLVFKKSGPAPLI
Sodium-dependent serotonin transporter (Rattus norvegicus, UniProt P31652), sequence (P31652 whole entry): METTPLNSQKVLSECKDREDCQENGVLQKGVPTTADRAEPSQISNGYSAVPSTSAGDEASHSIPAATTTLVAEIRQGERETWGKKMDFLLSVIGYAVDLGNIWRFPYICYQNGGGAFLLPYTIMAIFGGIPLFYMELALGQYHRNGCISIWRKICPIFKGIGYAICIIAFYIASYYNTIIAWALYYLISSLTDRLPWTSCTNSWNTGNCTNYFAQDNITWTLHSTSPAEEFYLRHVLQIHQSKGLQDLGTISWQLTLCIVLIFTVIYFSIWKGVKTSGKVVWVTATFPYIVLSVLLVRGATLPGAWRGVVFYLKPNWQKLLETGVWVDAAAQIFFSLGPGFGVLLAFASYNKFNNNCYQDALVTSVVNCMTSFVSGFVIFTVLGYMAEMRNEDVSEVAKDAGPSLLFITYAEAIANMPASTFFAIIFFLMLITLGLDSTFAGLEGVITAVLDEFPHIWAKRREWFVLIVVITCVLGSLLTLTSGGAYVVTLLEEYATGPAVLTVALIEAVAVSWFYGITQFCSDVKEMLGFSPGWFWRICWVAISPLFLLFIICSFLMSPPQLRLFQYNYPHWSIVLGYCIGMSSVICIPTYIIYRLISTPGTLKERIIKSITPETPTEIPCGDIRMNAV

Regarding `C[C@H](CF)OC(=O)C1C(c2ccc(Cl)cc2)CC2CCC1N2C` (stereo partly drawn), the values for the Ratio (in the series with kidney; in series [29]) were 20 and 9, respectively. Also, the inhibitory constant (Ki) in series [1] came out at 498 nM; in series [14] it was 64 nM; in series [19] it was 14.7 nM; in [21], 133 nM; in [25], 3.2 nM. For the same compound, the “S/CX Ratio” value in [2] turned out to be 3; in series [3] it was 2.96; in [8], 2.21; in [27] it was 1.44. Moreover, the Biodistribution with Rattus norvegicus [4] stood at 1.03%; in the series with Rattus norvegicus [6], 1.42%; with Rattus norvegicus [9] it was 1.36%; in the series on Rattus norvegicus [11], 0.77%; in the series on Rattus norvegicus [12], 0.22%; in the series with Rattus norvegicus [13], 0.38%. The Biodistribution with Rattus norvegicus [15] came to 0.99%; in the series on Rattus norvegicus [16] it was 1.2%; in the series with Rattus norvegicus [17] it was 0.4%; in the series on Rattus norvegicus [18], 0.27%; in the series on Rattus norvegicus [20] it was 4.5%; in the series with Rattus norvegicus [22] it was 3.97%. The Biodistribution in the series with Rattus norvegicus [23] was found to be 2.28%; in the series on Rattus norvegicus [24] it was 2.04%; in the series with Rattus norvegicus [26], 2.76%; in the series on Rattus norvegicus [30] it was 0.45%. Also, the “S/Cereb Ratio” value amounted to 4.55 in series [5], 6 in series [7], 2.79 in series [10] and 5.45 in series [28].
In the case of `C[C@@H](CF)OC(=O)C1C(c2ccc(Cl)cc2)CC2CCC1N2C` (stereo partly drawn), the Ratio in the series on kidney came to 127; in series [29] it was 23. Further, the Ki in series [1] worked out at 690 nM; in series [14] it was 85 nM; in [19], 6.06 nM; in series [21], 137 nM; in series [25], 0.67 nM.
